Yeast life ext = yeast lifespan extension; actives 0.68% (n = 130,000); inhibition of the nicotinamide effect, % at 10 µM; AID 775; S. cerevisiae growth with nicotinamide, OD615; deaD strain in restrictive glucose medium;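 active = inhibition above a set limit, placed 3 SD over the median of all compounds, cut at about 26% in these data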
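Test system – modified budding yeast, DeaD strain · Compound – single dose 10 µM compound, 0.25% DMSO · Times – culture preincubation 4 h, compound exposure 48 h, both 30 °C · Detection – optical density (absorbance) at 615 nm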
PostGolgi yeast = growth inhibition of a yeast mutant, post-Golgi transport screen; inhibition, % at 10 µM; post-Golgi transport phenotypic cell assay; actives 0.9% (n = 98,000); AID 739;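 note: yeast cells grown in 1536-well plates; yeast grown about 18 h at 30C before absorbance read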
BB579 growth dn = yeast BB579 growth reduction in restrictive medium; S. cerevisiae BB579 growth, OD615, 48 h; inhibition, % at 10 µM; actives 0.51% (n = 140,000); AID 804;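 active = inhibition above a set limit, 3 SD over the mean compound inhibition, cut at about 44% in these data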
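Assay system: S. cerevisiae DeaD strain BB579 yeast. Medium: CSMM-D restrictive synthetic medium containing dextrose (glucose). Times: 4 h cell preincubation, 48 h compound exposure, 30 °C humidified. Signal: OD615 turbidity measurement. Benchmarks: positive control amphotericin B 10 µg/mL.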
PostGolgi ctrl = growth of the yeast control strain, post-Golgi counter-screen | efflux-deficient yeast background strain, growth absorbance A615, 16 h | inhibition, % at 10 µM | actives 5% (n = 98,000) | AID 738
A number is an active result; - = inactive; . = no result shown; ! = not confirmed by another sample. This is one part of a sample in which hits are shown more often than they occur. Cut-off read from the data, not from the text of the source, unless noted: active = inhibition above about 30%; inactive = the rest.

SMILES	Yeast life ext	PostGolgi yeast	BB579 growth dn	PostGolgi ctrl
Cc1ccc(S(=O)(=O)N=S(CC2CC2(Cl)Cl)CC2CC2(Cl)Cl)cc1 (centres undefined)	-	-	-	-
CCOc1cccc(SCc2noc(C(=O)NCCOC)c2C(=O)O)c1	-	-	-	33.4
O=C(c1ccc2c(c1)N(Cc1ccccc1)C(=O)c1ccccc1S2)N1CCCC1	-	-	-	45
Cc1occc1C(=O)Nc1sc2c(c1C(N)=O)CCCCC2	-	-	-	31
Cc1cccc(-c2noc(CN(C(=O)c3ccc4c(c3)OCO4)C(C)C)n2)c1	-	-	-	-
COc1ccc(-c2nnc(SCc3c(C)noc3C)n2N)cc1OC	-	-	-	-
CC(=O)N1c2c(ccc3ccccc23)C(C)CC12CCCCC2 (centres undefined)	-	-	-	38
CC(NC(=O)c1ccco1)C(c1cccs1)N1CCN(c2ccccc2F)CC1 (centres undefined)	.	.	-	.
CSc1nc(-c2ccccc2)nc(N2CCCC2)c1C(C)=O	-	-	-	39
COc1ccccc1-c1cc(C(=O)N/N=C/c2cccs2)c2ccccc2n1	-	-	-	33
CC[C@@H](C)[C@H](NC(=O)OC(C)(C)C)c1nnc(S(=O)(=O)Cc2cc(C)ccc2C)o1	-	-	-	41.4
CS(=O)c1nc(-c2ccc(Br)cc2)cc(-c2ccccc2)c1C#N (centres undefined)	-	-	-	77.1
COc1ccc2c(c1)S/C(=C\C(=O)c1ccncc1)N2C	-	51	92	86
CCC/C=N/NC(=O)c1[nH]c2c([N+](=O)[O-])cccc2c1C	-	.	-	.
O=S(=O)(c1ccc(F)cc1)N(CCO)CC(O)Cn1c2ccccc2c2ccccc21 (centres undefined)	-	-	-	-
O=C1CC(Nc2ccc3ccccc3c2)C(=O)N1Cc1ccccc1 (centres undefined)	-	-	-	38.3
N#Cc1ccc(C2=NC(C(F)(F)F)(C(F)(F)F)c3c(n(Cc4ccco4)c(=O)[nH]c3=O)N2)cc1	-	-	-	-
COc1cc(NC(=O)c2cccs2)c(C(=O)OCC(=O)NCc2ccccc2)cc1OC	-	-	-	-
COc1ccc(NS(=O)(=O)c2ccc(SC)cc2)c(OC)c1	-	-	-	-
Cc1ccc(Nc2cc(C)nn2-c2nc(C)cc(C)n2)cc1	-	-	-	39
C=C(Cl)COc1ccc2c(CCCC)cc(=O)oc2c1	-	-	-	31
O=C(N/N=C/c1ccc(OC(=O)c2ccccc2)c([N+](=O)[O-])c1)c1ccc(O)cc1	-	.	-	.
O=C(Cn1ncc(Cl)c(Cl)c1=O)c1ccc(Cl)cc1	.	.	-	.
Cc1cccc(C)c1NC(=O)c1sccc1SCc1cccc(C(F)(F)F)c1	-	-	-	51
CS(=O)(=O)Oc1ccc(Br)cc1/C=C1/N=C(c2ccco2)OC1=O	49.4	.	-	.
SMILES	Yeast life ext	PostGolgi yeast	BB579 growth dn	PostGolgi ctrl
CN1CCN(c2ccc(Cl)cc2NC(=O)c2cccc(S(=O)(=O)N(C)C)c2)CC1	-	-	-	-
COCCn1c(-c2ccccc2F)n[nH]c1=S	-	-	-	-
CCOC(=O)c1ccc(NC(=O)c2ccc(CN3CCOCC3)cc2)cc1	-	94	-	-
S=C1SCN(Cc2ccccn2)CN1Cc1ccco1	-	-	52.3	-
Cc1ccc(SC(C)C(=O)Nc2ccncc2)cc1 (centres undefined)	-	102	-	90
COc1ccccc1N(C(=O)c1cncc(Br)c1)c1nc(-c2ccc(C)cc2)cs1	-	.	-	.
COc1cccc(C2NC(CCSC)(C(=O)O)C3C(=O)N(C(C)C)C(=O)C23)c1O (centres undefined)	-	-	-	40
Nc1nc(-c2ccccc2)cc(-c2ccccc2O)n1	-	54	-	35
Cc1ccc([N+](=O)[O-])cc1N(CC(=O)Nc1ccc(S(=O)(=O)Nc2cccc(C(F)(F)F)c2)cc1)S(C)(=O)=O	-	.	-	.
COc1ccc(C(=O)/C=C2/Sc3cc4c(cc3N2C)OCO4)cc1	-	.	-	.
CCOC(=O)c1c(C)n(C)c2ccc(OC)c(NC(=O)CN3CCCCC3)c12	-	-	-	-
CCOC(=O)C1C(=O)C=C(c2cccs2)CC1c1ccccc1 (centres undefined)	-	.	-	.
COc1ccc(C(=O)NNC(=S)NC(=O)c2ccco2)cc1	33	-	-	-
COc1ccc(NC(=O)c2ccc(CN3CCN(c4ccccc4)CC3)cc2)cc1	-	64	-	-
COc1ccc(C(=O)CSc2nc3ccc([N+](=O)[O-])cc3[nH]2)cc1	-	.	-	.
CCn1c(SCC(=O)Nc2nc(-c3ccc(C)cc3)cs2)nnc1-c1ccccc1	-	-	-	-
O=C(NCCc1ccccc1)C1(c2ccccc2)CC1(Cl)Cl (centres undefined)	-	-	-	39
CCCCn1c(=O)c(-c2ccccc2)c(O)c2ccccc21	-	-	-	32
CC(C)(C)NC(=O)C(c1ccco1)N(C(=O)Cn1nnc(-c2ccc(F)cc2)n1)c1cccc(F)c1 (centres undefined)	-	-	-	36
CCCCCCSc1nnc(-c2cnn(-c3ccccc3)c2-n2cccc2)n1C	-	-	-	61
COc1cc(NC(=O)COc2ccc(Cl)cc2)ccc1-c1cc2ccccc2oc1=O	-	.	-	.
CCCCn1nnnc1SCC(=O)Nc1ccc(N(C)C)cc1	-	-	-	-
O=C(NCCCn1ccnc1)c1cc(-c2ccc3c(c2)OCO3)on1	-	-	-	-
Cc1ccc(Cl)cc1NC(=O)COC(=O)C12CC3CC(CC(C3)C1)C2	-	-	-	36
Cc1cc[n+]2cc(-c3cccc([N+](=O)[O-])c3)c(-c3cccc([N+](=O)[O-])c3)cc2c1	-	.	-	.
SMILES	Yeast life ext	PostGolgi yeast	BB579 growth dn	PostGolgi ctrl
O=C(Nn1c(C2CCCCC2)nc2ccccc2c1=O)c1ccc([N+](=O)[O-])cc1Cl	-	.	-	.
Fc1ccc2nc3n(c2c1F)CCCCCC3	-	-	-	40
COc1ccc(CCCc2nnc(SCC(=O)Nc3nccs3)n2C)cc1C	-	-	-	45.0
O=C(c1cncc(Br)c1)N1CCc2ccccc2C1	43	-	-	-
CCc1c(C)c(C#N)c2nc3ccccc3n2c1NCCN(C)C	-	-	-	42
CC(C)(C)c1ccc(OCCNC(=S)NC(=O)c2cccnc2)cc1	-	.	-	.
Cc1nc2cc(NC(=O)CCS(=O)(=O)c3ccccc3)ccc2s1	-	.	-	.
CCCOc1cc(N(CC)CC)ccc1/C=C(/C#N)c1nc2ccc(C)cc2[nH]1	-	-	-	-
O=C(CSc1ccccn1)Nc1nc2ccccc2s1	-	.	-	.
O=C(Oc1ccc(=O)n(-c2ccccc2)n1)c1ccc(Cl)cc1	51	-	-	-
O=C1CSc2ccc(C(=O)N3CCN(c4ccccn4)CC3)cc2N1	-	-	-	-
CCN(CC)S(=O)(=O)c1cc(NC(=O)CCCOc2ccc(C(C)=O)cc2)ccc1C	-	.	-	.
Cc1noc2ncnc(Sc3ccccc3Cl)c12	-	-	61	-
N/C(Cc1ccc([N+](=O)[O-])cc1)=N\OC(=O)c1ccc2ccccc2c1	-	-	-	72
CCOC(=O)Cn1nnc2c(sc3nc4c(c(-c5ccccc5)c32)CCC4)c1=O	-	-	-	32
Cc1ccc(C(=O)Nc2c3c(nn2C(C)(C)C)CS(=O)(=O)C3)cc1C	-	-	-	-
COC(=O)C1=C(C)NC(C)=C(C(=O)OC)C1c1ccc2ccccc2n1	-	-	-	-
O=C(CSc1ccc2ccccc2n1)c1ccc2c(c1)OCO2	-	-	-	32
Oc1c(I)cc(Cl)c2cccnc12	-	.	98	.
O=S(=O)(c1ccccc1)c1nc(-c2ccco2)oc1N1CCCCCC1	-	-	-	42

Source: PubChem
